Experimental data from different studies.
Lines come from different studies, so protocols differ.
Matrix: Caco-2

concentration	time	efflux ratio	Structure (SMILES)
200 µg/mL	–	1.28	O=c1cc(-c2ccc(O)cc2)oc2c([C@@H]3O[C@H](CO)[C@@H](O)[C@H](O)[C@H]3O)c(O)cc(O)c12
100 µM	2 h	3.8	N#Cc1ccc(C[C@H](Nc2nnc(-c3ccc(F)cc3)o2)C(=O)N2CCc3ccccc32)cc1
200 µg/mL	–	1.56	O=c1c(O[C@@H]2O[C@H](CO)[C@H](O)[C@H](O)[C@H]2O)c(-c2ccc(O)c(O)c2)oc2cc(O)cc(O)c12
–	–	0.98	O=C(Nc1ccc(OC(F)(F)F)cc1)N[C@H]1CC[C@H](Oc2ccc(C(=O)O)cc2)CC1
–	–	2.3	Cc1ccc(N(c2ccc(NC(=O)CN(C)c3ccccc3N3CCCC3=O)cc2)C(C)C)cc1
–	–	27	O=C(NCc1nc(-c2ccc(C(F)(F)F)cc2)cs1)[C@H]1CCCN(C(=O)COCCN2CCCCC2)C1
5 µM	2 h	510	CCCCCCOC(=O)NC(=N)c1ccc(NCc2nc3cc(C(=O)N(CCC(=O)OCC)c4ccccn4)ccc3n2C)cc1
–	–	160	O=C(NCc1nc(-c2ccc(C(F)(F)F)cc2)cs1)[C@H]1CCCN(C(=O)CO[C@H]2CCCNC2)C1
–	–	18.2	COc1cc(NC(=O)Cn2cc(Cl)c3cc(F)c(-c4cnn(C)c4)cc32)cc(OC)c1OC
–	–	1	COCC(=O)N1CCC[C@H](C(=O)NCc2nc(-c3ccccc3)cs2)C1
10 µM	2 h	1.9	O=C1CCC(N2Cc3cc(C4CCN(Cc5ccccc5)CC4)ccc3C2=O)C(=O)N1 (stereo not shown)
–	–	11	N[C@@H](COCC(=O)N1CCC[C@H](C(=O)NCc2nc(-c3ccc(C(F)(F)F)cc3)cs2)C1)c1ccccc1
100 µM	2 h	19	N#Cc1ccc(C[C@H](Nc2ncc(-c3ccc(F)cc3)o2)C(=O)N2CCc3ccccc32)cc1
